Measurements: ChEMBL document CHEMBL1143018, “Synthesis and activity studies of analogues of the rat selective toxicant norbormide” (Bioorg Med Chem, 2007)
The source made the active and inactive calls. No cut-off for these calls is given here.

Columns and labels:
Heart = test: Coronaroconstriction in Wistar rat heart Langendorff preparations at 1 uM; format: functional, tissue-based
[1] = Vasoconstriction effect in Wistar rat caudal artery relative to KCl; format: functional, tissue-based
Procedure, shortened: (§1)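 Endothelium-denuded rat caudal artery rings; denudation was confirmed by absence of carbamylcholine-induced relaxation. Cumulative concentration–response curves were run over 0.1–50 µM. Contractions were expressed as a percentage of the 90 mM KCl-induced contraction. Values are mean of at least 4 rings.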

Rattus norvegicus [2] = test: Toxicity in Wistar rat assessed as death at 20 mg/kg, ip after 1 hr; format: functional, organism-based; design: dose 20 mg/kg
[3] = Vasoconstriction effect in Wistar rat caudal artery; format: functional, tissue-based; procedure, shortened: as §1
Liver [4] = test: Stimulation of mitochondrial permeability transition measured by Ca2+ retention capacity of Wistar Albino rat liver mitochondria at 50 uM; format: functional
Procedure, shortened: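 Liver mitochondria from Albino Wistar rats, isolated by differential centrifugation and suspended in Tris/HCl pH 7.4 with 0.25 M sucrose and 0.1 mM EGTA. Only preparations with RCR ≥ 3.0 (Clark electrode, succinate, 25 °C) were used. MPT was induced by Ca2+ at 25 °C in medium of 200 mM sucrose, 10 mM Tris–MOPS, 10 µM EGTA–Tris, 1 mM Pi, 0.5 µg/mL oligomycin, 5 mM succinate, 2 µM rotenone, pH 7.4.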

Aorta = test: Vasodilation activity assessed as inhibition of KCl-induced contraction in Wistar rat aorta at 50 uM; format: functional
Procedure, shortened: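 Rat aortic rings were contracted with 90 mM KCl with and without a maximal concentration of compound. Inhibition was calculated as 100 × (C − AC)/C, where C and AC are the contractile effects in milligrams with KCl alone and with compound.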

Rattus norvegicus [5] = test: Toxicity in Wistar rat assessed as death at 40 mg/kg, ip after 1 hr; format: functional, organism-based; design: dose 40 mg/kg
Procedure, shortened: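 Four male Wistar rats (150–250 g) per compound. Drug was dissolved in DMSO at 40 mg/kg and injected intraperitoneally. Animals were kept in a quiet room and watched every 15 min for early signs of toxicity. Four rats given solvent alone served as controls.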

Liver [6] = test: Stimulation of mitochondrial permeability transition measured by Ca2+ retention capacity of mouse liver mitochondria; format: functional

SMILES | Activity (Heart) | Activity [1] | Activity (Rattus norvegicus [2]) | EC50 [3] | inhibition at 50 µM (Aorta) | further results
O=C1NC(=O)C2C3OC(C=C3C(O)(c3ccccc3)c3ccccn3)C12 (stereo not given) | inactive | – | – | – | – | –
O=C1NC(=O)C2C3C=CC(C3=C(c3ccccc3)c3ccccn3)C12 (stereo not given) | inactive | 193% | Not toxic | 7.8 µM | – | Activity (Liver [4]): Active
O=C1NC(=O)[C@H]2C3CC(C=C3C(O)(c3ccccc3)c3ccccn3)[C@@H]12 (stereo not given in full) | inactive | – | – | – | – | –
O=C1CCC(=O)N1 | inactive | – | – | – | – | –
O=C1NC(=O)[C@H]2C3C=C(C(O)(c4ccccc4)c4ccccn4)C(C3=C(c3ccccc3)c3ccccc3)[C@@H]12 (stereo not given in full) | inactive | – | – | – | 31% | –
OC(C1=CC2CCC1C2)(c1ccccc1)c1ccccn1 (mixture of isomers) | inactive | – | Not toxic | – | 69% | –
O=C1NC(=O)C2C3C(C(O)(c4ccccc4)c4ccccn4)=CC(/C3=C(/c3ccccc3)c3ccccn3)C12 (stereo not given) | Active | 209% | Toxic | 1 µM | 64% | –
O=C1NC(=O)[C@H]2C3C=CC(C3)[C@@H]12 | inactive | – | – | – | – | –
O=C1NC(=O)[C@H]2C3C(C(O)(c4ccccc4)c4ccccn4)=CC(C3=C(c3ccccc3)c3ccccc3)[C@@H]12 (stereo not given in full) | Active | 185% | – | 4.2 µM | 42% | Activity (Rattus norvegicus [5]): Toxic
O=C1NC(=O)[C@H]2C3C=C(C(O)(c4ccccc4)c4ccccn4)C(C3)[C@@H]12 (stereo not given in full) | inactive | – | – | – | – | –
OC(C1=CC2CCC1/C2=C(\c1ccccc1)c1ccccn1)(c1ccccc1)c1ccccn1 (mixture of isomers) | inactive | – | Not toxic | – | 60% | –
C=C(c1ccccc1)c1ccccn1 | inactive | 185% | Not toxic | 11 µM | – | Activity (Liver [6]): inactive; Activity (Liver [4]): Active
CC(O)(c1ccccc1)c1ccccn1 (stereo not given) | inactive | – | – | – | – | –
